SMILES strings stand for the structures. ≈ marks a conversion by molar mass, not a printed value. Calls of active or inactive are those of the source. No cut-off for these calls is given here.

The subject of data set [1] is Plasmodium falciparum. Nature of the data set: Antiplasmodium activity against chloroquine-sensitive Plasmodium falciparum NF54 assessed as inhibition of [3H[hypoxanthine incorporation. In kind it is functional, organism-based. The procedure, abridged:
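Run at Swiss TPH on P. falciparum NF54 (3D7 is a clone of it). Read-out is 3H-hypoxanthine incorporation. IC50 is the mean of ≥2 experiments.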

Data set [2] in a line: Kinetic solubility of the compound in phosphate buffered saline after 2 hrs at pH 7.4. It is filed as physicochemical. Conditions: read-out: Kinetic_solubility. The method in brief:
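Kinetic solubility measured in PBS, pH 7.4.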

A short description of data set [3]: Metabolic stability in human hepatic microsomes assessed as % turnover at 1 uM after 40 mins by LC/MS/MS analysis. Conditions: liver microsomes. For orientation: Liver microsomes are a subcellular fraction often used to study metabolism.
Data set [4] in a line: Apparent permeability of the compound from apical to basal side of human Caco2 cells at 10 uM after 60 mins. It is filed as ADME, cell-based. Conditions: Caco-2. The method in brief:
(§1)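 Apical and basal chambers in HBSS, pH 7.4. Compound at 10 μM added to the donor side at time zero. Donor and acceptor chambers both sampled after 60 min at 37 °C. A>B permeability reported in 10^-6 cm/s, plus efflux ratio.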
Background: Caco-2 monolayers are a common model of the intestinal barrier.

For data set [5], the system named is Plasmodium berghei. Nature of the data set: Antimalarial activity against GFP-transfected Plasmodium berghei ANKA infected in mouse assessed as reduction in parasitemia at 50 mg/kg, sc administered QD for 4 days relative to vehicle-treated control. It is filed as functional. Set-up: scale not given: the % may be the effect or the level left. Particulars: route subcutaneous. The method in brief:
(§2)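 Peters 4-day test: 50 mg/kg given sc once daily for 4 days. Parasitemia reduction and survival days are compared against infected, untreated control animals.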

Data set [6] in a line: Efflux ratio of apparent permeability across human Caco2 cells at 10 uM after 60 mins. In kind it is ADME, cell-based. Conditions: Caco-2. The procedure, abridged: as §1
Data set [7] can be described thus: […]-phosphate buffered saline partition coefficient, log D after 5 hrs by LC-UV analysis at pH 7.4. In kind it is physicochemical. Conditions: octan-1-ol/phosphate buffered saline. The method in brief:
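Log D from partition between octan-1-ol and phosphate-buffered PBS at pH 7.4.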

Data set [8] deals with Plasmodium berghei. Nature of the data set: Antimalarial activity against GFP-transfected Plasmodium berghei ANKA infected in mouse assessed as change in host survival time at 50 mg/kg, sc administered QD for 4 days relative to untreated control. In kind it is functional, organism-based. Also on record: dose 50 mg/kg. The procedure, abridged:
as §2

Turning to `c1ccc(-c2csc3ncnc(Sc4nnc5ccccn45)c23)cc1`, in data set [1], the IC50 turned out to be 2670 nM.

With `c1ccn2c(Sc3ncnc4sccc34)nnc2c1`, the 50% inhibitory concentration (IC50) in data set [1] was found to be 150 nM. Also, the solubility kinetic at 2 h in data set [2] is 20 µM (≈ 5.71 µg/mL). In addition, in data set [3], the % turnover at 40 min, 1 µM was determined as 50%. For the same compound, in data set [4], the Papp A→B at 1 h, 10 µM is 50 ×10⁻⁶ cm/s. Further, the Activity in data set [5] stood at 34%. In addition, the efflux ratio at 1 h, 10 µM in data set [6] turned out to be 0.28. Besides, the logD at 5 h in data set [7] was above 3.8. In addition, in data set [8], the outcome was inactive.

For `COc1ccc(CNc2cccc3[nH]c(C(F)(F)F)nc23)cc1`, the half-inhibitory concentration (IC50) in data set [1] was determined as 3930 nM.

As for `Cc1ccc(S(=O)(=O)Nc2cccc3[nH]c(C(F)(F)F)nc23)cc1`, the IC50 in data set [1] is above 100000 nM.

For the compound `Cc1ccc(-n2nc3c(C)nnc(C)c3c2C)cc1`, the IC50 in data set [1] is above 100000 nM.

Regarding `Cc1nnc(C)c2c(C)n(-c3ccc4c(c3)OCO4)nc12`, the IC50 in data set [1] was above 100000 nM.

For `Cc1nnc(N2CCOCC2)c2nn(-c3ccccc3)c(C)c12`, the half-inhibitory concentration (IC50) in data set [1] is above 100000 nM.

For `Cn1c(Sc2ncnc3sccc23)nnc1C1CC1`, the IC50 in data set [1] was 1480 nM.

For `Cc1sc2ncnc(Sc3nnc4ccccn34)c2c1C`, in data set [1], the half-inhibitory concentration (IC50) is 460 nM.

As to `CCCCN1CN=C(Nc2nc(C)c3ccccc3n2)NC1`, in data set [1], the 50% inhibitory concentration (IC50) was found to be 1580 nM.

On to `Cc1nc(NC2=NCCC(=O)N2)nc2ccccc12`, for which the half-maximal inhibitory concentration (IC50) in data set [1] was above 100000 nM.

On to `Cc1nnc(Cl)c2nn(-c3ccc(Cl)cc3)c(C)c12`, for which, in data set [1], the half-maximal inhibitory concentration (IC50) was found to be 420 nM.

Take `Cc1sc2ncnc(Sc3nnc(C(F)(F)F)n3C)c2c1C`: the 50% inhibitory concentration (IC50) in data set [1] is 5170 nM.

For `Cc1ccc(-n2nc3c(Cl)nnc(C)c3c2C)cc1`, the IC50 in data set [1] was found to be 310 nM.

With `CCOc1ccc(-n2nc3c(Cl)nnc(C)c3c2C)cc1`, the IC50 in data set [1] came to 340 nM.

As to `Cc1ccc(-n2c(Sc3ncnc4sccc34)nnc2N2CCCC2)cc1`, the IC50 in data set [1] was determined as 150 nM.

Turning to `CCc1nnc(Sc2ncnc3sccc23)[nH]1`, the half-maximal inhibitory concentration (IC50) in data set [1] came out at 1160 nM.

`CC(=O)/N=C(/NC(C)=O)Nc1nc(C)c2cc(C)ccc2n1`: the 50% inhibitory concentration (IC50) in data set [1] stood at 3740 nM.

Turning to `COc1nc(NC(=N)N)nc2ccc(C)cc12`, the concentration for half-maximal inhibition (IC50) in data set [1] was determined as 740 nM.

Turning to `Cc1nnc(Cl)c2nn(-c3ccccc3)c(C)c12`, in data set [1], the IC50 worked out at 430 nM.

Regarding `COc1ccc(CNc2cccc3[nH]c(C)nc23)cc1`, the IC50 in data set [1] is 9900 nM.

Regarding `Fc1ccc(CNc2cccc3[nH]c(C(F)(F)F)nc23)cc1`, in data set [1], the IC50 amounted to 490 nM. In data set [2], the solubility kinetic at 2 h is below 5 µM. Besides, the % turnover at 40 min, 1 µM in data set [3] turned out to be 19%. In data set [4], the apical-to-basolateral permeability (Papp A→B) at 1 h, 10 µM turned out to be 1.5 ×10⁻⁶ cm/s. For the same compound, the efflux ratio at 1 h, 10 µM in data set [6] amounted to 0.43. The compound further had a logD at 5 h in data set [7] of 2.

For `O=C(Cc1ccccc1)Nc1cccc2[nH]c(C(F)(F)F)nc12`, the IC50 in data set [1] is above 100000 nM.

Regarding `COc1cccc(-n2nc3c(C)nnc(C)c3c2C)c1`, in data set [1], the concentration for half-maximal inhibition (IC50) is above 100000 nM.

For `O=C(Nc1cccc2[nH]c(C(F)(F)F)nc12)c1ccc(Cl)cc1`, in data set [1], the IC50 was 10800 nM.

As to `CCOc1nnc(C)c2c(C)n(-c3cccc(OC)c3)nc12`, the IC50 in data set [1] came out at 16000 nM.

`Cc1nnc(Cl)c2nn(-c3cccc(Cl)c3)c(C)c12`: the IC50 in data set [1] was 280 nM.

For orientation: IC50 means the midpoint of a concentration-inhibition curve. Broadly, the Papp A→B is the apparent permeability from the apical to the basolateral side of a cell layer. By efflux ratio is commonly meant a quotient of directional permeabilities that is used to spot active efflux. In general, logD refers to lipophilicity at a set pH, counting ionised and neutral species.

Source of the values: ChEMBL document CHEMBL2086373, “Identification and In-Vitro ADME Assessment of a Series of Novel Anti-Malarial Agents Suitable for Hit-to-Lead Chemistry” (ACS Med Chem Lett, 2012).
